Each structure is given as a SMILES string. In all, about 3,500 compounds went through this assay and about 1,000 (29%) were called active. Only a sample is shown. Values without a mark were called inactive.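 How the source made its calls: active means activation above its plate's cutoff, the mean activation of tested wells plus 3 SD (cut at about 7.9% in these data); inactive means the rest.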

The test can be described thus: BRM-dependent MMTV reporter reactivation – cell-based, luminescence, triplicate, confirmation (AID 652260). The settings on record: MG213 cells, MMTV-luciferase with dexamethasone, overnight, at 9.1 µM, hits give high values, DMSO wells 0%, reference activator 100%, MG213 cells expressing E1A, Rb sequestered. A digest of the protocol: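 Schedule – compound exposure 24 h at 37 °C after 1-day dexamethasone priming · Assay system – MG213 MMTV-luciferase reporter cells · Amount – 600 cells in each well · Detection – luciferase luminescence (OneGlo) · Dosing – 9.1 µM single dose · Buffer or medium – assay medium with 2.5% FBS plus 0.1 µM dexamethasone · Benchmarks – DMSO and reference activator wells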
Take `CCCn1nc(C(=O)Nc2ccc3nc(C)sc3c2)c2ccccc2c1=O`: the activation was -0.9%. As to `COc1cccc(-c2nc3cc(C)ccc3o2)c1`, the activation is 7.4%.

Regarding `COCC(C)n1c(SCc2ccc(C(=O)OC)o2)nc2ccccc2c1=O` (stereo not drawn), the activation was 0.09%. In the case of `CN(C)c1nc(=Nc2cccc(Cl)c2)ss1`, the activation was -15.3%.

Consider `COc1ccccc1C1=Nc2cccc3cccc(c23)N1`, for which the activation was 2.63%. `O=C(c1cc(-c2ccccc2O)on1)N1CCCC1`: the activation is 1.4%. For `COc1ccc(NC(=O)c2sccc2SCC#N)cc1`, the activation is 0.37%. As for `Cc1ccc(S(=O)(=O)c2c[nH]c3ccc(Cl)cc3c2=O)cc1`, the activation was 0.08%. In the case of `CC1(C)CC(=O)C=C(NCCCNC2CCCCC2)C1`, the activation was -0.17%. Consider `COC(=O)c1ccc(/C=C2/C(=O)Oc3ccccc32)cc1`, for which the activation is -2.13%.

Consider `O=C(Cn1ncc(N2CCCC2)c(Br)c1=O)c1ccc(Cl)cc1`, for which the activation was 3.52%. For the compound `Fc1ccc(CNc2nc3ccccc3n3nnnc23)cc1`, the activation was 1.53%. For the compound `CCCC(=O)N1c2ccc(-c3csc(N)n3)cc2CC1C` (stereo not drawn), the activation was 8.32% (active). `CCNC(=S)N1CCN(c2ncccn2)CC1`: the activation was -2.06%. For the compound `COc1ccc(C(=O)NC2=NCCS2)c(OC)c1`, the activation was 10.5% (active). With `O=C(CSc1nc2ccccc2[nH]1)c1cccs1`, the activation was 2.82%. The value for `O=C(OCC(=O)c1cccs1)C1=COCCO1` was 8.33% (active).

In the case of `CCc1ccc(NC2Nc3cc(C)nn3S2)cc1` (stereo not drawn), the activation was 8.74% (active). Regarding `COC(=O)Cc1nnn2c1[C@H](C)[C@H](c1ccccc1[N+](=O)[O-])OCC2`, the activation was 0.13%.

`CN1CCN(CCCNC(=O)c2ccc(/C=C3\Oc4ccccc4N(Cc4ccc(Cl)cc4)C3=O)cc2)CC1`: the activation is 3.44%.

In the case of `CCOC(=O)c1sc2nc(CSc3ccccc3)[nH]c(=O)c2c1C`, the activation is -0.16%. For `Cc1ccc(N/C=C/C(=O)c2ccccc2)cc1C`, the activation is 0.64%. Turning to `CCC(C)N(C)C1CCN(C(=S)Nc2ccc(OC)cc2)CC1` (stereo not drawn), the activation was 1.96%. As to `FC(F)(F)c1cccc(-c2nc3ccccc3n2C(c2ccccc2)c2nc3ccccc3[nH]2)c1` (stereo not drawn), the activation was 3.9%.

For the compound `CCOC(=O)c1c(C)[nH]c(C2=NNC(=NC(C)COC)SC2)c1C` (stereo not drawn), the activation is 10.6% (active). For `COc1ccc(/C(N)=N/OC(=O)Oc2ccccc2)cc1`, the activation was -2.89%.

As for `O=C(Nc1ccc2c(c1)CCC2)c1ccc(Br)s1`, the activation was 10.8% (active).

For `CCC(=O)Nc1ccc2nn(-c3ccc(F)cc3)nc2c1`, the activation is 11.7% (active).

In the case of `Cn1cc(/C=C/C(=O)N2CCCC(C(=O)c3ccc(C(F)(F)F)cc3)C2)cn1` (stereo not drawn), the activation is 1.67%.

In the case of `COc1ccccc1OCC(=O)O/N=C(\N)c1ccccn1`, the activation is 10.6% (active). `Cc1c(NC(=O)CSc2cccc3cccnc23)c(=O)n(-c2ccccc2)n1C`: the activation is -8.3%.

As to `Cc1nc(N=C(N)N)nc2c(C)cccc12`, the activation was 40.3% (active). With `Cc1cccc(CSc2ccc(-c3cccs3)nn2)c1` the figure was 7.87% (active); with `COCn1c(COc2ccccc2)nc2ccccc21`, 8.62% (active); with `O=C(c1cc(-c2ccc(O)cc2)on1)N1CCOCC1`, 7.73%. Turning to `CCN(CC)C(=O)CSc1nnc(-c2cccc(OC)c2)o1`, the activation is 8.07% (active). As to `Cc1cc(C)c2nc3nc(C)cc(C)c3c(N)c2c1`, the activation was 60% (active). On to `COc1ccc(C(CNC(=O)c2ccc(S(=O)(=O)Nc3ccccc3F)cc2)N(C)C)cc1` (stereo not drawn), for which the activation is 0.35%. The value for `CCc1ccc[n+](-c2nc([O-])sc2C=O)c1` was -1.34%; that for `CC(=O)c1sc(N/N=C\c2ccc(C)cc2)nc1C` was 6.84%; that for `Cc1n[nH]c(=O)nc1N/N=C/c1cccs1` was 3.07%. The value for `CC(C)c1ccc(NC(=S)NC2CC3C=CC2C3)cc1` (stereo not drawn) was 6.89%; that for `CC(=O)c1sc(NC(=O)c2ccc(C)cc2)nc1C` was 6.35%. As to `Cc1ccc(NC(=O)C(=O)NCc2ccco2)c(C)c1`, the activation is 0.78%. Consider `CCCCn1nnnc1C(c1cc2ccccc2o1)N(C)Cc1ccc(Cl)c(Cl)c1` (stereo not drawn), for which the activation was -4.28%. With `COc1cc(CN2CCC(C(N)=O)CC2)ccc1OCc1ccccc1`, the activation is 13% (active).

With `Cc1cc2oc3ccc(NCCC4CCCN4C)cc3c(=O)c2cc1C` (stereo not drawn), the activation was 5.48%.

For `CC(C)CCNC(=O)c1ccc2c(Cl)c3c(nc2c1)CCC3`, the activation is 2.09%.

`CCOC(=O)C(C)n1cnc2c(nnn2-c2cccc(OC)c2)c1=O` (stereo not drawn): the activation was 4.29%. As for `COc1ccc(OCCCC(=O)NCCc2ccccc2)cc1`, the activation is 1.28%. Turning to `COC(=O)c1ccc(NCc2cc(O)ccc2O)cc1`, the activation was 1.42%. In the case of `Cc1ccc(-n2c(SCC(=O)N3CCC(C(=O)O)CC3)nc3ccccc3c2=O)cc1C`, the activation was 4.21%. `Cc1ccc(Nc2nc(Cl)c(C=O)s2)cc1`: the activation was -3.27%. Take `CCOc1cccc2c1OC1(CCCCC1)N1N=C(c3cccnc3)CC21` (stereo not drawn): the activation was 2.8%.

For `Cc1ccc(C(=O)Nc2nc3ccc(Cl)cc3s2)o1`, the activation was 3.69%. Consider `COc1ccc(C(=O)N/N=c2\oc3ccccc3cc2C(N)=O)cc1`, for which the activation is 1.59%.

As to `CCN(CC)C(=O)c1sc2nc(-c3ccccc3)ccc2c1N`, the activation was 9.6% (active).

`O=C(Nc1ccc2nccnc2c1)c1ccco1`: the activation is 5.96%. Regarding `O=C1/C(=C\c2ccc([N+](=O)[O-])cc2)CS(=O)(=O)C/C1=C/c1ccc([N+](=O)[O-])cc1`, the activation is -15.7%. With `Cc1ccc(NC(=O)c2cc3ccccc3o2)cc1`, the activation is 10.6% (active).

In the case of `Cc1cc(C)c2nc(NC(=O)C3CCCO3)sc2c1` (stereo not drawn), the activation is 9.52% (active). `O=C(Nc1cccc([N+](=O)[O-])c1)c1ccc2c(c1)OCO2`: the activation was 3.25%. On to `O=C(Nc1ccc(F)cc1)c1cc2c(s1)CCCC2`, for which the activation is 9.06% (active).

On to `Cc1nnc(NC(=O)Cn2c(=O)sc3ccccc32)s1`, for which the activation is -3.31%. On to `NS(=O)(=O)c1ccccc1NC(=O)c1c(O)c2ccccc2[nH]c1=O`, for which the activation was 12.1% (active). On to `O=C(CCCCCn1c(=S)[nH]c2ccsc2c1=O)NC1CCCCC1`, for which the activation was 1.02%. On to `Cc1noc(C)c1/C=N/Nc1ccc2ccccc2n1`, for which the activation is 4.24%.

Turning to `Cc1ccc(S(=O)(=O)NC(C)C(=O)NCc2ccc(Cl)cc2)cc1` (stereo not drawn), the activation was -3.9%. As to `COCC1CCN(C(=O)C2CCC(=O)N(Cc3cccc(C(F)(F)F)c3)C2)CC1` (stereo not drawn), the activation is 2.05%. `O=C(Nc1nnc(CCc2ccccc2)s1)C1CCCO1` (stereo not drawn): the activation was 1.02%. Consider `COc1ccc(/C=N/NC(=O)c2cc(-c3cccc(C)c3)nc3ccccc23)cc1O`, for which the activation is 1.04%. As for `COc1ccc(N=C(C)c2sc3ccccc3c2O)cc1`, the activation is 9.34% (active). With `Cc1ccc(-c2nc3ccc(Br)cn3c2Cc2ccccc2C(F)(F)F)cc1` the figure was 0.37%.

The record behind these values is PubChem BioAssay AID652260 (The Scripps Research Institute Molecular Screening Center, 2013).
